The source of these data is ChEMBL document CHEMBL1126152, “Fluoronaphthyridines as antibacterial agents. 4. Synthesis and structure-activity relationships of 5-substituted-6-fluoro-7-(cycloalkylamino)-1,4-dihydro-4-oxo-1,8- naphthyridine-3-carboxylic acids” (J Med Chem, 1992).

Data set [1] deals with Pseudomonas aeruginosa. Nature of the data set: animal or person. It is filed as functional. The note with it: in Mus musculus, po, read-out: PD50.
The nature of data set [2]: Lethal dose was determined in OF1-strain female Swiss mice after intra venous administration of the drug. Particulars: mouse, in vivo, iv.
A short description of data set [3]: Lethal dose was determined in OF1-strain female Swiss mice after oral administration of the drug. Particulars: mouse, in vivo.
A further data set relates to Proteus mirabilis. Nature of the data set: In vitro for antibacterial activity against Proteus mirabilis. It is filed as functional. In short, it runs like this:
(§1)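 MIC by serial 2-fold broth dilution in nutrient broth with an inoculum of 10^6 CFU/mL. Compound range was 0.0005–250 μg/mL. Plates were incubated 18 h at 37 °C. MIC was taken as the lowest concentration preventing visible growth.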

Another data set concerns Morganella morganii. The data set is described as follows: In vitro for antibacterial activity against Morganella morganii. Type of data set: functional. In short, it runs like this: as §1
The test system of the next data set is Serratia marcescens. The data set is described as follows: In vitro for antibacterial activity against Serratia marcescens. Type of data set: functional. The essentials: as §1
In data set [4] the test system is Staphylococcus aureus. The data set is described as follows: animal or person. Type of data set: functional. The note with it: in Mus musculus, po, read-out: PD50.
For data set [5], the system named is Staphylococcus aureus. The data set is described as follows: Antibacterial activity against Staphylococcus aureus. It is filed as functional.
Data set [6] relates to Streptococcus pneumoniae. The data set is described as follows: Antibacterial activity against Streptococcus pneumoniae. Type of data set: functional.
For data set [7], the system named is Escherichia coli. Nature of the data set: Compound was tested for […] against Escherichia coli A 15119 after oral administration of drug in mice. Particulars: read-out: PD50. Type of data set: functional. The essentials:
(§2)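 Mouse protection test against systemic infection. Compound was dissolved in sterile water and given orally to female OF1-strain Swiss mice weighing 18–25 g, with five mice per group.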

The next data set relates to Klebsiella pneumoniae. The data set is described as follows: In vitro for antibacterial activity against Klebsiella pneumoniae. It is filed as functional. In short, it runs like this: as §1
In the next data set the test system is Bacteroides fragilis. The data set is described as follows: In vitro for antibacterial activity against […]. It is filed as functional. The essentials: as §1
Another data set deals with Enterococcus faecalis. Nature of the data set: In vitro for antibacterial activity against Enterococcus faecalis. Type of data set: functional. In short, it runs like this:
as §1

Data set [8] can be described thus: Solubility was measured at PH - 7.2 buffer.
Data set [9] can be described thus: Partition coefficient (logD). The note with it: octanol/water.
The test system of data set [10] is Escherichia coli. The data set is described as follows: In vitro for antibacterial activity against Escherichia coli. It is filed as functional. In short, it runs like this: as §1
In the next data set the test system is Enterobacter cloacae. Nature of the data set: In vitro for antibacterial activity against Enterobacter cloacae. Type of data set: functional.
Data set [11] has as its system Pseudomonas aeruginosa. The data set is described as follows: In vitro for antibacterial activity against Pseudomonas aeruginosa. It is filed as functional. In short, it runs like this:
as §1

For data set [12], the system named is Streptococcus pneumoniae. Nature of the data set: animal or person. Type of data set: functional. Particulars: in Mus musculus, po, read-out: PD50.
The test system of another data set is Staphylococcus. Nature of the data set: Compound was tested for […] against Staphylococcus aureus A 15090 after oral administration of drug in mice. It is filed as functional. The note with it: read-out: PD50. The essentials: as §2
A short description of data set [13]: % dose recovered in mouse urine. Particulars: % recovery.
The species entered for a further data set is Mus musculus. The note with it: in vivo.
Data set [14] can be described thus: Max plasma concentration was measured by 40 mg/kg dose of peroral administration. Type of data set: ADME, organism-based. Also noted: dose 40 mg/kg, route oral. Particulars: po. In short, it runs like this:
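Mice were dosed orally at 40 mg/kg, and compound levels were measured in blood. Values came from duplicate or triplicate experiments and are stated as accurate to ±50%.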

Data set [15] is described as follows: in vivo. Particulars: mouse, plasma.
A short description of data set [16]: in vivo. The note with it: mouse, plasma, T1/2.

Converted amounts (≈) assume the structure as drawn. “And” between values parts separate entries of the source, which are not always exact repeats. Equal values may be shown once.

For `Cc1c(F)c(N2CC3CC2CN3)nc2c1c(=O)c(C(=O)O)cn2C1CC1` (centres undefined), the ED50 was 2.7 mg/kg with Pseudomonas aeruginosa [1], 5.4 mg/kg in the data set with Staphylococcus aureus [4], 0.9 mg/kg in the data set on Escherichia coli [7] and 43 mg/kg in the data set with Streptococcus pneumoniae [12]. For the same molecule, the median lethal dose (LD50) in [2] was found to be 131 mg/kg; in data set [3], 1750 mg/kg. The minimal inhibitory concentration (MIC) was found to be 0.016 µg/mL (≈ 0.0446 µM) with Proteus mirabilis; 0.016 µg/mL (≈ 0.0446 µM) with Morganella morganii; 0.03 µg/mL (≈ 0.0837 µM) in the data set with Serratia marcescens; 0.002 µg/mL (≈ 0.00558 µM) in the data set with Staphylococcus aureus [5]; 0.13 µg/mL (≈ 0.363 µM) in the data set with Streptococcus pneumoniae [6]; 0.002 µg/mL (≈ 0.00558 µM) in the data set with Klebsiella pneumoniae. For the same molecule, the minimal inhibitory concentration (MIC) against Bacteroides fragilis was found to be 1 µg/mL (≈ 2.79 µM); in the data set with Enterococcus faecalis, 0.13 µg/mL (≈ 0.363 µM); against Escherichia coli [10], 0.002 µg/mL (≈ 0.00558 µM); against Enterobacter cloacae, 0.002 µg/mL (≈ 0.00558 µM); in the data set on Pseudomonas aeruginosa [11] it was 0.25 µg/mL (≈ 0.698 µM). Further, the concentration in solution in [8] (solubility) was 20 µg/mL (≈ 55.8 µM). The logD in data set [9] worked out at 0.48.
As to `Cc1c(F)c(N2CC[C@H](N)C2)nc2c1c(=O)c(C(=O)O)cn2-c1ccc(F)cc1F`, the ED50 amounted to 2.2 mg/kg in the data set on Pseudomonas aeruginosa [1], 1.7 mg/kg with Staphylococcus aureus [4], 1.8 mg/kg in the data set with Escherichia coli [7] and 7.9 mg/kg in the data set with Streptococcus pneumoniae [12]. Also, the LD50 in data set [2] was 84 mg/kg; in data set [3], 2500 mg/kg. Further, the MIC against Proteus mirabilis worked out at 0.008 µg/mL (≈ 0.0191 µM); against Morganella morganii, 0.03 µg/mL (≈ 0.0717 µM); in the data set on Serratia marcescens it was 0.03 µg/mL (≈ 0.0717 µM); in the data set on Staphylococcus aureus [5], 0.002 µg/mL (≈ 0.00478 µM); against Streptococcus pneumoniae [6], 0.03 µg/mL (≈ 0.0717 µM); against Klebsiella pneumoniae, 0.002 µg/mL (≈ 0.00478 µM). In addition, the MIC in the data set on Bacteroides fragilis was found to be 0.25 µg/mL (≈ 0.598 µM); in the data set on Enterococcus faecalis, 0.06 µg/mL (≈ 0.143 µM); with Escherichia coli [10], 0.002 µg/mL (≈ 0.00478 µM); in the data set with Enterobacter cloacae, 0.002 µg/mL (≈ 0.00478 µM); against Pseudomonas aeruginosa [11], 0.25 µg/mL (≈ 0.598 µM). The amount in solution in data set [8] (solubility) came to 50 µg/mL (≈ 120 µM). The same molecule displayed a pH-dependent lipophilicity (logD) in [9] of 1.22.
Consider `Cc1c(F)c(N2CCNCC2)nc2c1c(=O)c(C(=O)O)cn2C1CC1`, for which the ED50 in the data set with Pseudomonas aeruginosa [1] is 5.6 mg/kg; with Escherichia coli [7], 1.2 mg/kg; in the data set with Staphylococcus, 9.6 mg/kg; in the data set on Streptococcus pneumoniae [12], more than 50 mg/kg. The MIC against Proteus mirabilis amounted to 0.13 µg/mL (≈ 0.375 µM); in the data set on Morganella morganii, 0.06 µg/mL (≈ 0.173 µM); in the data set on Serratia marcescens, 0.13 µg/mL (≈ 0.375 µM); with Staphylococcus aureus [5] it was 0.03 µg/mL (≈ 0.0866 µM); with Streptococcus pneumoniae [6], 1 µg/mL (≈ 2.89 µM); against Klebsiella pneumoniae, 0.02 µg/mL (≈ 0.0577 µM). Besides, the minimal inhibitory concentration (MIC) with Bacteroides fragilis turned out to be 32 µg/mL (≈ 92.4 µM); in the data set with Enterococcus faecalis, 1 µg/mL (≈ 2.89 µM); in the data set on Escherichia coli [10] it was 0.008 µg/mL (≈ 0.0231 µM); in the data set with Enterobacter cloacae it was 0.03 µg/mL (≈ 0.0866 µM); in the data set with Pseudomonas aeruginosa [11], 0.5 µg/mL (≈ 1.44 µM). The molecule further had a dose excreted in data set [13] of 12%. Also, in the data set listed under Mus musculus, the T1/2 is 2.73 h and 1.23 h.
As to `Cc1c(F)c(N2CC[C@H](N)C2)nc2c1c(=O)c(C(=O)O)cn2C(C)(C)C`, the ED50 is 25 mg/kg with Pseudomonas aeruginosa [1], 4.1 mg/kg with Staphylococcus and more than 25 mg/kg with Streptococcus pneumoniae [12]. Moreover, the Cmax (in data set [14]; in “in vivo [15]”) was 7000 ng/mL throughout. For the same molecule, the minimal inhibitory concentration (MIC) turned out to be 0.06 µg/mL (≈ 0.166 µM) against Proteus mirabilis; 0.06 µg/mL (≈ 0.166 µM) with Morganella morganii; 0.13 µg/mL (≈ 0.359 µM) in the data set with Serratia marcescens; 0.004 µg/mL (≈ 0.011 µM) in the data set on Staphylococcus aureus [5]; 0.25 µg/mL (≈ 0.69 µM) in the data set on Streptococcus pneumoniae [6]; 0.03 µg/mL (≈ 0.0828 µM) in the data set with Klebsiella pneumoniae. Moreover, the MIC in the data set on Bacteroides fragilis was 4 µg/mL (≈ 11 µM); with Enterococcus faecalis it was 0.13 µg/mL (≈ 0.359 µM); against Escherichia coli [10], 0.004 µg/mL (≈ 0.011 µM); in the data set with Enterobacter cloacae, 0.03 µg/mL (≈ 0.0828 µM); with Pseudomonas aeruginosa [11], 1 µg/mL (≈ 2.76 µM). In addition, in [13], the dose excreted is 7%. The molecule further displayed a solubility in [8] of 570 µg/mL (≈ 1570 µM). The logD in [9] was 1.14. The same molecule returned a half-life in the data set “in vivo [16]” of 2.83 h.
As to `Cc1c(F)c(N2CC3CC2CN3)nc2c1c(=O)c(C(=O)O)cn2-c1ccc(F)cc1F` (centres undefined), the ED50 is 1.6 mg/kg with Pseudomonas aeruginosa [1] and 0.7 mg/kg in the data set with Staphylococcus aureus [4]. Also, the MIC stood at 0.06 µg/mL (≈ 0.139 µM) in the data set with Proteus mirabilis; 0.13 µg/mL (≈ 0.302 µM) in the data set on Morganella morganii; 0.13 µg/mL (≈ 0.302 µM) in the data set on Serratia marcescens; 0.008 µg/mL (≈ 0.0186 µM) against Staphylococcus aureus [5]; 0.06 µg/mL (≈ 0.139 µM) with Streptococcus pneumoniae [6]; 0.06 µg/mL (≈ 0.139 µM) against Klebsiella pneumoniae. In addition, the MIC against Bacteroides fragilis worked out at 4 µg/mL (≈ 9.29 µM); in the data set on Enterococcus faecalis, 0.13 µg/mL (≈ 0.302 µM); in the data set on Escherichia coli [10] it was 0.008 µg/mL (≈ 0.0186 µM); in the data set on Enterobacter cloacae it was 0.03 µg/mL (≈ 0.0697 µM); with Pseudomonas aeruginosa [11], 0.5 µg/mL (≈ 1.16 µM). The molecule also showed a Cmax in the data set “in vivo [15]” of 20000 ng/mL. In [13], this molecule gave a dose excreted of 11%. Moreover, the solubility in data set [8] was found to be 50 µg/mL (≈ 116 µM). This molecule had a log distribution coefficient (logD) in [9] of 0.59. The T1/2 in the data set listed under Mus musculus came to 2.08 h. The same molecule came in with a half-life in “in vivo [16]” of 2.38 h.
